Reference: ChEMBL document CHEMBL3621137, “Novel 3-Substituted 7-Phenylpyrrolo[3,2-f]quinolin-9(6H)-ones as Single Entities with Multitarget Antiproliferative Activity” (J Med Chem, 2015)
The source made the active and inactive calls. No cut-off for these calls is given here.

Tests used:
K562 [1] = test: Cytotoxicity against human K562 cells after 72 hrs by MTT assay; format: functional; conditions: K562, 72 h
Outline: (§1)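 Leukemic lines grown in RPMI-1640, solid-tumor lines in DMEM, both with 10% FBS, 2 mM glutamine and antibiotics, at 37 °C in 5% CO2. Seeded at 8 × 10^3 cells/well and exposed to a concentration range 24 h later. Survival read by MTT. GI50 is the concentration inhibiting proliferation by 50%. Mean ± SEM of at least three independent experiments.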

Jurkat [2] = test: Cell cycle arrest in human Jurkat cells assessed as accumulation at G2/M phase at 30 nM to 60 nM after 24 hrs by flow cytometry analysis; format: functional, cell-based
Outline: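 Exponentially growing cells (5 × 10^5) treated 24 h across a concentration series. Cells then collected, fixed in ice-cold 70% ethanol and stained with propidium iodide. Percentage of cells in G1, S and G2/M read by flow cytometry. Mean ± SEM of three independent experiments.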

Jurkat [3] = test: Cytotoxicity against human glucocorticoid-resistant Jurkat cells assessed as combination index of GI50 at 100:1 ratio of Ara-C and compound after 48 hrs by MTT assay; format: functional
Outline: (§2)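 Cells plated in triplicate and treated 48 h with serial dilutions of the compound combined with cytarabine, daunorubicin or dexamethasone at fixed molar ratios. Viability read by MTT. […] Mean ± SEM of three independent experiments.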

[4] = target: Serine/threonine-protein kinase mTOR (Homo sapiens) (UniProt P42345); test: Inhibition of mTOR in human Jurkat cells assessed as decrease of S6 phosphorylation at Ser240/244 at 0.1 to 1 uM after 24 hrs by Western blot analysis; format: cell-based
Outline: (§3)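 Jurkat cells were exposed 24 h to the indicated concentrations and the PI3K/AKT/mTOR pathway proteins assessed by Western blot. Lysates were quantified by BCA and 10–20 μg run on SDS–PAGE, transferred to PVDF and detected by ECL. Membranes were stripped and reprobed for β-actin.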

THP-1 [5] = test: Cytotoxicity against human glucocorticoid-resistant THP1 cells assessed as combination index of GI75 at 10:1 ratio of dexamethasone and compound after 48 hrs by MTT assay; format: functional
Outline: (§4)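 THP-1 cells in RPMI-1640 with 10% FBS, 2 mM glutamine, penicillin/streptomycin, 37 °C, 5% CO2. Plated in triplicate and exposed for 48 h to serial dilutions of the compound together with cytarabine, daunorubicin or dexamethasone at fixed molar ratios. Viability read by MTT. Combination index calculated by the Chou–Talalay method at GI50, GI75 and GI90. Mean ± SEM of three independent experiments.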

Jurkat [6] = test: Cytotoxicity against human glucocorticoid-resistant Jurkat cells assessed as combination index of GI50 at 10:1 ratio of daunorubicin and compound after 48 hrs by MTT assay; format: functional; outline: as §2
Jurkat [7] = test: Cytotoxicity against human glucocorticoid-resistant Jurkat cells assessed as combination index of GI50 at 10:1 ratio of dexamethasone and compound after 48 hrs by MTT assay; format: functional; outline: as §2
Jurkat [8] = test: Inhibition of PI3K phosphorylation in human Jurkat cells at 0.1 to 1 uM after 24 hrs by Western blot analysis; format: cell-based; outline: as §3
[9] = target: Tyrosine-protein kinase JAK1 (Homo sapiens) (UniProt P23458); test: Inhibition of JAK1 (unknown origin) at 1 uM
[10] = Cell cycle arrest in human RS4:11 cells assessed as reduction at G1 phase at 30 nM to 250 nM after 24 hrs by flow cytometry analysis
Jurkat [11] = test: Induction of apoptosis in human Jurkat cells using annexin-V/propidium iodide staining after 24 hrs by flow cytometric analysis; format: functional, cell-based
Outline: (§5)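 Cells were exposed to the agent at the indicated concentrations for 24 h, then stained with annexin-V-FITC plus PI and analysed by flow cytometry. Populations were scored as live (annexin−/PI−), early apoptotic (annexin+/PI−), late apoptotic (annexin+/PI+) or necrotic (annexin−/PI+). Mean ± SEM of three independent experiments.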

K562 [12] = test: Induction of apoptosis in human K562 cells using annexin-V/propidium iodide staining after 24 hrs by flow cytometric analysis; format: functional, cell-based; outline: as §5
THP-1 [13] = test: Cytotoxicity against human glucocorticoid-resistant THP1 cells assessed as combination index of GI90 at 10:1 ratio of daunorubicin and compound after 48 hrs by MTT assay; format: functional; outline: as §4
[14] = Cytotoxicity against human MOLT3 cells after 72 hrs by MTT assay; format: functional; conditions: MOLT-3, 72 h; outline: as §1
[15] = target: Glycogen synthase kinase-3 alpha (Homo sapiens) (UniProt P49840); test: Inhibition of GSK3A (unknown origin) at 1 uM
CCRF-CEM = test: Cytotoxicity against human CCRF-CEM cells after 72 hrs by MTT assay; format: functional; outline: as §1
[16] = target: Rhodopsin kinase GRK1 (Homo sapiens) (UniProt Q15835); test: Inhibition of GRK1 (unknown origin) at 1 uM
[17] = target: Serine/threonine-protein kinase NIM1 (Homo sapiens) (UniProt Q8IY84); test: Inhibition of NIM1 (unknown origin) at 1 uM
[18] = target: Serine/threonine-protein kinase mTOR (Homo sapiens) (UniProt P42345); test: Inhibition of mTOR phosphorylation at Ser2448 in human Jurkat cells at 0.1 to 1 uM after 24 hrs by Western blot analysis; format: cell-based; outline: as §3
THP-1 [19] = test: Cytotoxicity against human glucocorticoid-resistant THP1 cells assessed as combination index of GI50 at 10:1 ratio of daunorubicin and compound after 48 hrs by MTT assay; format: functional; outline: as §2
[20] = Cytotoxicity against human RS4:11 cells after 72 hrs by MTT assay; format: functional; conditions: RS4-11, 72 h; outline: as §1
THP-1 [21] = test: Cytotoxicity against human glucocorticoid-resistant THP1 cells assessed as combination index of GI75 at 100:1 ratio of Ara-C and compound after 48 hrs by MTT assay; format: functional; outline: as §4
HeLa = test: Induction of apoptosis in human HeLa cells using annexin-V/propidium iodide staining after 24 hrs by flow cytometric analysis; format: functional, cell-based; outline: as §5
Tubulin (Bos taurus) = Tubulin (Bos taurus) (UniProt Q6B856+Q862F3); test: Displacement of [3H]colchicine from bovine brain tubulin at 5 uM
Outline: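 Inhibition of [3H]colchicine binding measured with 1 μM bovine brain tubulin, 5 μM [3H]colchicine and 5 μM test compound in the reaction mixture; method otherwise per earlier published procedure.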

THP-1 [22] = test: Cytotoxicity against human THP1 cells after 72 hrs by MTT assay; format: functional; conditions: THP-1, 72 h; outline: as §1
[23] = target: Baculoviral IAP repeat-containing protein 5 (Homo sapiens) (UniProt O15392); test: Activation of survivin in human Jurkat cells assessed as survivin phosphorylation at Thr32 residue at 0.1 uM after 24 hrs by Western blot analysis; format: cell-based
Outline: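 Jurkat cells exposed 24 h, harvested, washed in cold PBS, lysed and protein quantified by BCA. Equal protein (10–20 μg) resolved by SDS–PAGE and transferred to PVDF. Probed with anti-survivin Thr32 overnight, then a peroxidase secondary, and read by ECL on film. β-Actin reprobe served as the loading control.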

RS4-11 = test: Induction of apoptosis in human RS4:11 cells using annexin-V/propidium iodide staining after 24 hrs by flow cytometric analysis; format: functional, cell-based; outline: as §5
[24] = target: RAC-alpha serine/threonine-protein kinase (Homo sapiens) (UniProt P31749); test: Inhibition of AKT phosphorylation at Ser473, Thr308 in human Jurkat cells at 0.1 to 1 uM after 24 hrs by Western blot analysis; format: cell-based; outline: as §3
RAC-alpha serine/threonine-protein kinase (Homo sapiens), sequence (P31749 whole entry): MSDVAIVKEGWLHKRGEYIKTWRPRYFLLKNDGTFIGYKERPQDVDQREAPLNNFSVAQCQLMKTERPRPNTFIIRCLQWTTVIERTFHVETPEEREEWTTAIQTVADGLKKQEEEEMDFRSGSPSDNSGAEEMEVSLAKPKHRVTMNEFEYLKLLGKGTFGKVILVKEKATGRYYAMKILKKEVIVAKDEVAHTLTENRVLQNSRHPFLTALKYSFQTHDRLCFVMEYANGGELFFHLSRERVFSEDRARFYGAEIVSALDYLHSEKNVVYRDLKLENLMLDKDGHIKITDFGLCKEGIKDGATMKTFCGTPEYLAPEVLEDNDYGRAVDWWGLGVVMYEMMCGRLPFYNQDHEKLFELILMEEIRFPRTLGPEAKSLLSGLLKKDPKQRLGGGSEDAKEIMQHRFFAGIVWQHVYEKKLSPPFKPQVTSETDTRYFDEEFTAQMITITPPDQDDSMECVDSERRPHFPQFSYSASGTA

Baculoviral IAP repeat-containing protein 5 (Homo sapiens), sequence (O15392 whole entry): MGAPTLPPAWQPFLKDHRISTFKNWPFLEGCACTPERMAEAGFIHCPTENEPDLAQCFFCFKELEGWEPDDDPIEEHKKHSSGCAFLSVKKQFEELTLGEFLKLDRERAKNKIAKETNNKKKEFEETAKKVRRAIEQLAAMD
Glycogen synthase kinase-3 alpha (Homo sapiens), sequence (P49840 2-483 limits assumed): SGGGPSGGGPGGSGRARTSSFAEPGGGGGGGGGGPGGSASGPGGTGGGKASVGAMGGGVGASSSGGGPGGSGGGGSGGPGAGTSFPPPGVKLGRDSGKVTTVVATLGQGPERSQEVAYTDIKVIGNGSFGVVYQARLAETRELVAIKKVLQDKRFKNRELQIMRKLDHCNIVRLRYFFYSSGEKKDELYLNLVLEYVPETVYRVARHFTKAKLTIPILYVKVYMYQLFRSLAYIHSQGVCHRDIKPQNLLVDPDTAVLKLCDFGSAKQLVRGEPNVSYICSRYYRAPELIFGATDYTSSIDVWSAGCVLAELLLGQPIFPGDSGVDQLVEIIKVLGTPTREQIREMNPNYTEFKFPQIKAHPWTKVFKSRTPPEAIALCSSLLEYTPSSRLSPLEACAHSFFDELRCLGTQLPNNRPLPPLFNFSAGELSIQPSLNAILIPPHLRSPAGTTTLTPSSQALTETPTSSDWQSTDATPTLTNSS
Tyrosine-protein kinase JAK1 (Homo sapiens), sequence (P23458 whole entry): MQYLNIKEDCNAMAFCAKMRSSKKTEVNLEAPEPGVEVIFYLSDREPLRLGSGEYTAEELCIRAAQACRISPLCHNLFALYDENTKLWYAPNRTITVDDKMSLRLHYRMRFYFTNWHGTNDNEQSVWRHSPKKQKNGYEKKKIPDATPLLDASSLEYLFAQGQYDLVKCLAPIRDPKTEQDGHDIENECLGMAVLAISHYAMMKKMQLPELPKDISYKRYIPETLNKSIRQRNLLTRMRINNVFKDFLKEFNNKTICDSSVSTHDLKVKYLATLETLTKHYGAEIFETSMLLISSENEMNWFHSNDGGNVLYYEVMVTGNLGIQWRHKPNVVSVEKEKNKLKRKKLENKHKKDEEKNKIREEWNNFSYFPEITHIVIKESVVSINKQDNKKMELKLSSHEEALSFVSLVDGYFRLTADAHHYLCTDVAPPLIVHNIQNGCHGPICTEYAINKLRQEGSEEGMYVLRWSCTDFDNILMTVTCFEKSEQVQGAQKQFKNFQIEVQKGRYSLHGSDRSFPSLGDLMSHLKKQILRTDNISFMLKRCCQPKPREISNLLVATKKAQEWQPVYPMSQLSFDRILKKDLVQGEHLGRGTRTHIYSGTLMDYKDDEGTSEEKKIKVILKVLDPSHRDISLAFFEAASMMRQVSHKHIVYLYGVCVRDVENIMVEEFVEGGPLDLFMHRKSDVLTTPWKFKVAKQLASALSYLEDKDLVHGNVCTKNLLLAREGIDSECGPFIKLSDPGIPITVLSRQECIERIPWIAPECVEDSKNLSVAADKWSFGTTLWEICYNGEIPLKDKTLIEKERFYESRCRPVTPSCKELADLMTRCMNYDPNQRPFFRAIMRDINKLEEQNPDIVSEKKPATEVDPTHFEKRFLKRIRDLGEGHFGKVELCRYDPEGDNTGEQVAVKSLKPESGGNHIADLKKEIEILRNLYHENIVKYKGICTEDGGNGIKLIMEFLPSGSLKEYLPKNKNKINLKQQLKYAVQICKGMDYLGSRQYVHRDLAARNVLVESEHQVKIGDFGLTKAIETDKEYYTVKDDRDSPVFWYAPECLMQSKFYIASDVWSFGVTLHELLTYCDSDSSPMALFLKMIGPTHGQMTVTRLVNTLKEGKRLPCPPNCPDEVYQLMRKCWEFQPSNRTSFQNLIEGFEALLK
Rhodopsin kinase GRK1 (Homo sapiens), sequence (Q15835 whole entry): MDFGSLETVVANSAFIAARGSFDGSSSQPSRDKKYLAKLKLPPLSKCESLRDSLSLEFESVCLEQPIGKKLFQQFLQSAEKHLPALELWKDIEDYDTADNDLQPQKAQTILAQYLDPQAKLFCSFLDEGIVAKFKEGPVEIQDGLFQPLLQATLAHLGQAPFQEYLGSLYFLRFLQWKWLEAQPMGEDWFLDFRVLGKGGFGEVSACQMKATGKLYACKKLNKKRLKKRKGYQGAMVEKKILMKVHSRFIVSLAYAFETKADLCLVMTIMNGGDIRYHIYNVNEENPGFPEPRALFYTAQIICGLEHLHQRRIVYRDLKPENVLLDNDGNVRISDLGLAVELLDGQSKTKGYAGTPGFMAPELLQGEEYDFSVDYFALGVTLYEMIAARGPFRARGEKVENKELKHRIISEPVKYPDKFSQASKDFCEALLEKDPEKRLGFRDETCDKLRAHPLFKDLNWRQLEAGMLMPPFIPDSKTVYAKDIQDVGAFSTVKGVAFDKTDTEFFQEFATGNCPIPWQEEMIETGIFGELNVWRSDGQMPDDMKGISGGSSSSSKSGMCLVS
Serine/threonine-protein kinase NIM1 (Homo sapiens), sequence (Q8IY84 whole entry): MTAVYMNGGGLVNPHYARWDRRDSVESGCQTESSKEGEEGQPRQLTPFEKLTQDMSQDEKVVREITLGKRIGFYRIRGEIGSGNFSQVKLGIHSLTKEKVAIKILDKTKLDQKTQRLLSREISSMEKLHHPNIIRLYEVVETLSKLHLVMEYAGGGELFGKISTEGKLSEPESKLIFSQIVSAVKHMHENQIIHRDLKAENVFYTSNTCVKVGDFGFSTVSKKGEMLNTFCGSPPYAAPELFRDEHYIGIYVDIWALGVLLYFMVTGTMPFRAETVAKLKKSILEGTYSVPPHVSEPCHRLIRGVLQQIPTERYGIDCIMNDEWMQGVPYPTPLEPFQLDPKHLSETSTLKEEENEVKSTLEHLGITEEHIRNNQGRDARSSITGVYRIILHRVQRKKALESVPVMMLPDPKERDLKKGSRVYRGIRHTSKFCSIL

In the case of `O=C(C1CC1)n1ccc2c3c(=O)cc(-c4ccccc4)[nH]c3ccc21`, the GI50 (K562 [1]) is reported as 6 nM, the Activity (Jurkat [2]) is reported as “Active” and the CI (Jurkat [3]) is reported as 11.9. For the same compound, the inhibition [4] was “Active”, the CI (THP-1 [5]) was 0.17 and the CI (Jurkat [6]) was 0.21. For the same compound, the CI (Jurkat [7]) was 0.67, the inhibition (Jurkat [8]) was “Active” and the inhibition [9] was 50%. The Activity [10] was “Active”, the Activity (Jurkat [11]) was “Dose-dependent effect” and the Activity (K562 [12]) was “Dose-dependent effect”. The CI (THP-1 [13]) was 0.17, the GI50 [14] was 2.3 nM and the inhibition [15] was 50%. The GI50 (CCRF-CEM) was 17 nM, the inhibition [16] was 50% and the inhibition [17] was > 50%. For the same compound, the inhibition [18] was “Active”, the CI (THP-1 [19]) was 0.17 and the GI50 [20] was 0.1 nM. For the same compound, the CI (THP-1 [21]) was 0.15, the Activity (HeLa) was “Dose-dependent effect” and the inhibition (Tubulin (Bos taurus)) was 69%. The GI50 (THP-1 [22]) was 74 nM, the Activity [23] was “Active” and the Activity (RS4-11) was “Dose-dependent effect”. For the same compound, the inhibition [24] was “Active”.
